Laboratory results from ChEMBL document CHEMBL1148923, “Novel cassane and cleistanthane diterpenes from Myrospermum frutescens: absolute stereochemistry of the cassane diterpene series” (J Nat Prod, 2004).

Experiments:
Trypanosoma cruzi [1] = assay: Antitrypanosomal activity against intracellular Trypanosoma cruzi Tulahuen clone C4 assessed as cleavage of […]; format: functional, organism-based
Procedure, shortened: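 Transgenic T. cruzi (Tulahuen strain, clone C4) expressing β-galactosidase were exposed to added compound. Growth of the intracellular form was read as cleavage of chlorophenol red-β-D-galactoside (CPRG) at 570 nm.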

Trypanosoma cruzi [2] = assay: Antitrypanosomal activity against extracellular Trypanosoma cruzi Tulahuen clone C4; format: functional, organism-based
Vero = assay: Cytotoxicity against african green monkey Vero cells after 4 hrs by MTT assay; format: cell-based; details: Chlorocebus sabaeus
Procedure, shortened: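 Adherent Vero cells were treated with compound and incubated 4 h at 37°. Viability was read from MTT reduction in an ELISA reader at 570 nm.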

Row | SMILES | IC50 (Trypanosoma cruzi [1]) | IC50 (Trypanosoma cruzi [2]) | IC50 (Vero)
1 | C=CC1=C(CO)[C@@H]2C[C@@H](O)[C@H]3[C@](C)(COC(C)=O)CCC[C@]3(C)[C@H]2CC1 [CHAGRESNOL] | 76 µM | 38.8 µM | 156 µM
2 | CC(=O)OC[C@]1(C)CCC[C@]2(C)[C@H]3CCC(C=O)=C(C)[C@@H]3CC(=O)[C@@H]12 | 61.4 µM | 40.4 µM | 416 µM
3 | C[C@]1(CO)CCC[C@]2(C)[C@H]3CC(=O)[C@@]4(C)[C@@H]([C@@H]3CC[C@@H]12)[C@@H]4CO |  |  | 433 µM
4 | CO[C@@]12C[C@H]3[C@@H]([C@@H](O)[C@@H](OC(C)=O)[C@H]4[C@](C)(COC(C)=O)CCC[C@]34C)[C@@H](C)C1=CC(=O)O2 [CHAGRESLACTONE] |  | 75 µM | 225 µM
5 | CC(=O)OC[C@H]1[C@@H]2[C@@H]3CC[C@H]4[C@@](C)(CO)CCC[C@]4(C)[C@H]3CC(=O)[C@@]21C [CHAGRESNONE] | 95.5 µM | 56.9 µM | 448 µM
6 | C=C[C@@]1(O)CC[C@H]2[C@@H](C[C@@H](O)[C@H]3[C@](C)(COC(C)=O)CCC[C@]23C)C1=C |  | 16 µM | 
7 | C=CC1=C(C)[C@@H]2CC(=O)[C@H]3[C@](C)(COC(C)=O)CCC[C@]3(C)[C@H]2CC1 | 79.1 µM | 17.7 µM | 238 µM
8 | C=CC1=C(C)[C@@H]2CC[C@H]3[C@](C)(CO)CCC[C@]3(C)[C@H]2CC1 |  | 48 µM | 
9 | C=CC1=C(C)[C@@H]2C[C@@H](OC(C)=O)[C@H]3[C@](C)(CO)CCC[C@]3(C)[C@H]2CC1 | 76.5 µM | 56.7 µM | 178 µM
10 | C=CC1=C(C)[C@@H]2C[C@@H](O)[C@H]3[C@](C)(COC(C)=O)CCC[C@]3(C)[C@H]2CC1 |  | 11 µM | 
11 | C=CC1=C(C)[C@@H]2C[C@@H](O)[C@H]3[C@](C)(CO)CCC[C@]3(C)[C@H]2CC1 | 16 µM |  | 
